Active and inactive are the calls of the source. The rule behind the calls is not given here.
Key:
[1] = molecular target: T1, Microtubule-associated protein tau (Homo sapiens, UniProt P10636); experiment: Displacement of Bis-ANS from solvent exposed hydrophobic site of non-aggregated human full length recombinant tau-441 expressed in Escherichia coli assessed as reduction in fluorescence intensity at 120 uM incubated for 72 hrs by Bis-ANS fluorescence assay
Summary of the method: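 Competition control: non-aggregated tau441 (909 μg/mL) is held with compound and without heparin for 72 h at 37 °C. It is then mixed with Bis-ANS (100 μM final) for 60 min at room temperature. Fluorescence is read at 25 °C, ex 350 nm, emission 400–600 nm, and loss of 510 nm signal is taken as Bis-ANS displacement from tau hydrophobic sites.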

[2] = molecular target: T1, Microtubule-associated protein tau; experiment: Inhibition of human full length recombinant tau-441 expressed in Escherichia coli assessed as inhibition of heparin-induced protein aggregation by measuring reduction in fluorescence intensity at 5 to 120 uM incubated for 72 hrs by Proteo-stat fluorescence aggregation assay; conditions: dose microM 5-120, time 72.0 hrs
Summary of the method: (§1)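 Recombinant full-length tau441 (19.8 μM final, 909 μg/mL) is aggregated with heparin (4.95 μM final) in pH 6.8 tau buffer (MES, EGTA, NaCl) for 72 h at 37 °C. Compounds are dissolved in DMSO and added at 5, 40, 120 or 250 μM final. A 10 μL aliquot is mixed 10:1 v/v with Proteostat reagent and read at ex 550/em 600 nm. Triplicates. IC50 comes from a sigmoidal dose-response fit.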

[3] = molecular target: T1, Microtubule-associated protein tau; experiment: Inhibition of human full length recombinant tau-441 expressed in Escherichia coli assessed as inhibition of heparin-induced beta-sheet formation and protein aggregation by measuring fluorescence intensity at 120 uM incubated for 72 hrs by Proteo-stat fluorescence aggregation assay; summary of the method: as §1
[4] = molecular target: T1, Microtubule-associated protein tau; experiment: Inhibition of human full length recombinant tau-441 expressed in Escherichia coli assessed as inhibition of heparin-induced protein aggregation by measuring reduction in fluorescence intensity incubated for 72 hrs by Proteo-stat fluorescence aggregation assay
[5] = molecular target: T1, Microtubule-associated protein tau; experiment: Inhibition of human full length recombinant tau-441 expressed in Escherichia coli assessed as inhibition of heparin-induced protein aggregation by measuring fluorescence intensity at 120 uM incubated for 72 hrs by Bis-ANS fluorescence assay
Summary of the method: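 Tau441 (19.8 μM) with heparin (4.95 μM) and compound (120 μM) in DMSO/tau buffer pH 6.8 is aged 72 h at 37 °C. A 10 μL aliquot gets Bis-ANS (100 μM final, from stock in 20 mM Tris pH 7.4) for 60 min at room temperature. Emission is scanned 400–600 nm at 25 °C (ex 350 nm) and the 510 nm intensity is taken. Triplicate measurements.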

[6] = molecular target: T1, Microtubule-associated protein tau; experiment: Inhibition of human full length recombinant tau-441 expressed in Escherichia coli assessed as inhibition of heparin-induced protein aggregation by measuring reduction in fibrillization by measuring reduction in short and long filaments and fibrillar network formation at 120 uM incubated for 72 hrs by transmission electron microscopy
[7] = Inhibition of N-terminal His6-tagged human tau K18deltaK280 mutant assessed as inhibition of protein aggregation

T1 sequence (P10636 whole entry): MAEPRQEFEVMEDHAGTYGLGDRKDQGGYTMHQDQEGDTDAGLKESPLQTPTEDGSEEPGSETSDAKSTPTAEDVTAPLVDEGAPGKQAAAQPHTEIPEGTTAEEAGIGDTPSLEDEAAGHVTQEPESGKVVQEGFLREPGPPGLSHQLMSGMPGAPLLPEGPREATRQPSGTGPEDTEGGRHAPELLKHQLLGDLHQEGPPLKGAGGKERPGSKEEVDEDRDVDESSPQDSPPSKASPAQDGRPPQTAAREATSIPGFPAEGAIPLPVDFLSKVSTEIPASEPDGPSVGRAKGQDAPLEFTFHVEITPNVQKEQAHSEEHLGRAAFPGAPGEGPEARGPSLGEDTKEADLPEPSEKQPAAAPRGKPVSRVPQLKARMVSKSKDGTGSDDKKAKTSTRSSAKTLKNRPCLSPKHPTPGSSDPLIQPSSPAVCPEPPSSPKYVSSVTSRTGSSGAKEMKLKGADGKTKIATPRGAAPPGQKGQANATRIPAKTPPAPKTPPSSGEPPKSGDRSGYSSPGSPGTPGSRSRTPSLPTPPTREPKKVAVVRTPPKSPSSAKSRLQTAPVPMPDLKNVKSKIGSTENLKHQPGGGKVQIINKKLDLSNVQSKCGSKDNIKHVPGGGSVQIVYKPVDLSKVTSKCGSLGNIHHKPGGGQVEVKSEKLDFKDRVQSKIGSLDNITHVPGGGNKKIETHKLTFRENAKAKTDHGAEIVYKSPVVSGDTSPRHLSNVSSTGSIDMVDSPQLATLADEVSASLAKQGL

inhibition [1]	inhibition [2]	Activity [3]	IC50 [4]	inhibition [5]	inhibition [6]	IC50 ([4]; read-out: IC50)	Activity [5]	Structure (SMILES)	IC50 [7]
inactive	inactive	9000 a.u.	Not Active	inactive	inactive	–	–	CCCN(CCN1CCN(c2ccc(-c3ccccc3)cc2)CC1)[C@H]1CCc2nc(N)sc2C1	–
Active	Active	1000 a.u.	–	–	Active	25 µM	1500 a.u.	CCCN(CCN1CCN(c2ccc(-c3ccc(O)c(O)c3)cc2)CC1)[C@H]1CCc2c(O)cccc2C1	–
–	–	–	–	–	–	–	–	O=C(O[C@@H]1Cc2c(O)cc(O)cc2O[C@@H]1c1cc(O)c(O)c(O)c1)c1cc(O)c(O)c(O)c1 [EPIGALOCATECHIN GALLATE]	> 200 µM
95%	Active	1000 a.u.	–	–	Active	–	400 a.u.	CN(C)c1ccc2nc3ccc(=[N+](C)C)cc-3sc2c1	–
Active	Active	1000 a.u.	–	–	Active	21 µM	1000 a.u.	CCCN(CCN1CCN(c2ccc(-c3ccc(O)c(O)c3)cc2)CC1)[C@H]1CCc2nc(N)sc2C1	–
inactive	inactive	7000 a.u.	Not Active	inactive	inactive	–	–	CCCN(CCN1CCN(c2ccc3[nH]c4ccccc4c3c2)CC1)[C@H]1CCc2nc(N)sc2C1	–

— ChEMBL document CHEMBL4725383 (Bioorg Med Chem, 2020)
